We go through five compounds from ChEMBL document CHEMBL4602735, “Discovery of (1H-Pyrazolo[3,4-c]pyridin-5-yl)sulfonamide Analogues as Hepatitis B Virus Capsid Assembly Modulators by Conformation Constraint” (J Med Chem, 2020).

Each structure is given as a SMILES string. Activity calls are given as the source filed them. A value given as a limit tells only on which side of the number the result lay.

Data set [1] can be described thus: Stability in pH 6.8 buffer assessed as compound remaining level at 37 degC by HPLC analysis. The class given is physicochemical. The procedure, abridged:
(§1)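 Prodrug incubated in buffer (0.1 M HCl, pH 5.8, 6.8 or 7.4) at 37 °C; percent of compound remaining determined by HPLC; remaining percentage reported after 3 h, stability meaning no hydrolysis after 2 h.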

A short description of data set [2]: Stability in pH 5.8 buffer assessed as compound remaining level at 37 degC by HPLC analysis. The data set is classed as physicochemical. An outline of the steps: as §1
A short description of data set [3]: Half life in mouse plasma by HPLC analysis. The class given is ADME, cell-free. An outline of the steps: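 Prodrug incubated in plasma at 37 °C, with percent remaining determined by HPLC to derive half-life.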
A short description of data set [4]: Stability in pH 7.4 buffer assessed as compound remaining level after 3 hrs at 37 degC by HPLC analysis. The class given is physicochemical. The note with it: read-out: Stability. The procedure, abridged: as §1
Data set [5] in a line: Selectivity index, ratio of CC50 for cytotoxicity in human HepAD38 cells assessed as induction of cell killing to EC50 for antiviral activity against HBV infected in human HepAD38 cells assessed as reduction in viral DNA levels incubated for 6 days by PCR analysis. The data set is classed as toxicity, cell-based. The note with it: read-out: Ratio CC50/EC50.
Data set [6] in a line: Cytotoxicity in human HepG2 cells assessed as induction of cell killing. The data set is classed as cell-based.
Data set [7] deals with Hepatitis B virus. The data set is described as follows: Antiviral activity against multidrug-resistant HBV infected in human HepG2.1403F cells assessed as reduction in viral replication incubated for 6 days by PCR analysis. The class given is functional, organism-based. The note with it: 144 h. The procedure, abridged:
(§2)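 Wild-type HBV replication measured in HepAD38 and HepG2.2.15 cells, lamivudine/entecavir-resistant HBV in HepG2.A64 cells (rtL180M+rtT184L+rtM204V) and multidrug-resistant HBV in HepG2.1403F cells (rtL180M+rtM204V+rtS202G+rtN236T). Read-out is reduction of HBV DNA. EC50 is reported as mean ± SD.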

Data set [8] deals with Hepatitis B virus. The data set is described as follows: Antiviral activity against HBV infected in human HepAD38 cells assessed as reduction in viral DNA levels incubated for 6 days by PCR analysis. The class given is functional, organism-based. The conditions noted are these: HePAD38, 144 h.
In data set [9] the test system is Hepatitis B virus. The data set is described as follows: Antiviral activity against HBV infected in human HepG2.2.15 cells assessed as reduction in viral DNA levels incubated for 6 days by PCR analysis. The note with it: HepG2 2.2.15, 144 h. The data set is classed as functional, organism-based.
Data set [10] deals with Hepatitis B virus. Nature of the data set: Antiviral activity against HBV genotype D in hydrodynamic injection-based C57BL/6 mouse model of HBV infection assessed as inhibition of HBV replication at 100 mg/kg, po dosed once daily for 7 days by real-time PCR analysis. The class given is functional, organism-based. Background: Quantitative PCR measures a nucleic acid by following its amplification.

A short description of data set [11]: Cytotoxicity in human HepG2 cells assessed as induction of cell killing.
For data set [12], the system named is Hepatitis B virus. The data set is described as follows: Antiviral activity against HBV infected in human HepG2.A64 cells containing reverse transcriptase L180M/T184L/M204V mutant assessed as reduction in viral replication incubated for 6 days by PCR analysis. The data set is classed as functional, organism-based. The note with it: HepG2.A64, 144 h. The procedure, abridged:
as §2

The test system of a further data set is HepG2 2.2.15. The data set is described as follows: Inhibition of reverse transcriptase in HBV infected in human HepG2.2.15 cells assessed as induction of intracellular viral RNA accumulation at 2 uM for 4 days by qPCR or qRT-PCR relative to control. The data set is classed as cell-based. The note with it: Hepatitis B virus.
Data set [13] is described as follows: Solubility in pH 5.8 phosphate buffer at 1 mg at 25 degC by HPLC analysis. The data set is classed as physicochemical. An outline of the steps:
(§3)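 Solubility determined in water or 0.067 M phosphate buffer at pH 5.8, 6.8 and 7.4. Values are reported in mg/mL; ND means below the detection limit.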

A short description of data set [14]: Solubility in water at 1 mg at 25 degC by HPLC analysis. The class given is physicochemical. An outline of the steps: as §3
Data set [15] is described as follows: Stability in pH 7.4 buffer assessed as compound hydrolysis level after 2 hrs at 37 degC by HPLC analysis. The conditions noted are these: pH 7.4, 2 h. The data set is classed as physicochemical. The procedure, abridged:
as §1

Data set [16] in a line: Solubility in pH 6.8 phosphate buffer at 1 mg at 25 degC by HPLC analysis. The class given is physicochemical. The conditions noted are these: BLD = below limit of detection. The procedure, abridged:
as §3

The nature of data set [17]: Stability in 0.1M HCl solution assessed as compound remaining level at 37 degC by HPLC analysis. The data set is classed as physicochemical. The conditions noted are these: buffer. An outline of the steps:
as §1

Data set [18] relates to Hepatitis B virus. The data set is described as follows: Induction of capsid assembly of recombinant HBV core protein 149 (1 to 149 residues) assessed as capsid peak AUC at 10 uM incubated overnight by UV detector based analysis (reference value: 0.96). An outline of the steps: (§4)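 Core protein N-terminal domain Cp149 (aa 1-149, 5 μM) incubated with compound (10 μM) or DMSO overnight at 37 °C in 150 mM NaCl, 50 mM HEPES, pH 7.4. Assembly is read by EM and by size-exclusion chromatography. In SEC, capsids elute early (about 1.08 mL) and dimers late (about 1.97 mL). Peak AUCs and the capsid/dimer AUC ratio are calculated.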

Data set [19] is described as follows: Cytotoxicity in human HepAD38 cells assessed as induction of cell killing. The class given is cell-based.
Data set [20] has as its system Hepatitis B virus. Nature of the data set: Induction of capsid assembly of recombinant HBV core protein 149 (1 to 149 residues) at 10 uM incubated overnight by SEC analysis. An outline of the steps:
as §4

Data set [21] has as its system Hepatitis B virus. The data set is described as follows: Induction of capsid assembly of recombinant HBV core protein 149 (1 to 149 residues) at 10 uM incubated overnight by electron microscopy. The procedure, abridged:
as §4

For data set [22], the system named is Hepatitis B virus. The data set is described as follows: Induction of capsid assembly of recombinant HBV core protein 149 (1 to 149 residues) assessed as capsid peak AUC/Cp dimer peak AUC at 10 uM incubated overnight by UV detector based analysis (reference value: 0.59). An outline of the steps: as §4
In data set [23] the test system is Hepatitis B virus. The data set is described as follows: Induction of capsid assembly of recombinant HBV core protein 149 (1 to 149 residues) assessed as Cp dimer peak AUC at 10 uM incubated overnight by UV detector based analysis (reference value: 1.63). An outline of the steps: as §4

What is called half-life is the time needed for the level to fall by half in the phase considered. Lower therefore signals rapid decline. With `Cc1cc(Nc2nn(C3CC3)c3cnc(S(=O)(=O)N4CCC(OC(=O)[C@H](C)N)CC4)cc23)ccc1F.O=C(O)C(F)(F)F`, the Stability was found to be 80.2% in data set [1] and 85.7% in [2]. Besides, in data set [3], the half-life was 31.2 min. In addition, the remaining at 3 h in [4] is 55.6%.
In general, CC50 refers to the concentration that lowers cell viability or growth by half. A word on the EC50: it is the concentration giving half of the maximal effect. Regarding `CC[C@@H](C)NS(=O)(=O)c1ccc(F)c(C(=O)Nc2ccc(F)c(F)c2)c1`, the selectivity ratio at 144 h in [5] worked out at 129. In addition, the CC50 in data set [6] and in [11] was 39800 nM in each case. For the same compound, the EC50 in the data set on Hepatitis B virus [7] is 74 nM; in the data set with Hepatitis B virus [8] it was 310 nM; with Hepatitis B virus [9], 280 nM; in the data set with Hepatitis B virus [12], 48 nM. Moreover, in the data set on Hepatitis B virus [10], the outcome was inactive.
For `Nc1ccn([C@@H]2CS[C@H](CO)O2)c(=O)n1` [LAMIVUDINE], the CC50 in data set [6] was over 100000 nM. The EC50 with Hepatitis B virus [7] is over 10000 nM; in the data set on Hepatitis B virus [8] it was 70 nM; with Hepatitis B virus [9], 3.8 nM; in the data set with Hepatitis B virus [12], over 10000 nM. For the same compound, the inhibition entry in the data set on HepG2 2.2.15 is “Active”.
What is called solubility is the dissolved amount per volume that the medium holds. Low values mean little dissolved substance, high ones much dissolved substance. For `Cc1cc(Nc2nn(C3CC3)c3cnc(S(=O)(=O)N4CCC(OC(=O)CN(C)C)CC4)cc23)ccc1F.O=C(O)C(F)(F)F`, the values for the solubility in [13], in data set [14] and in data set [16] were 290 µg/mL, 1510 µg/mL and “Bld”, respectively. For the same compound, the figures for the Stability entry in data set [1], in [15] and in [17] were “Unstable”, “Stable” and “Stable”, respectively. The half-life in data set [3] was found to be 47.2 min.
Consider `O=S(=O)(c1ccc2c(c1)c(Nc1cc(F)c(F)c(F)c1)nn2C1CC1)N1CCC(O)CC1`, for which the EC50 in the data set with Hepatitis B virus [8] came to 270 nM. In addition, the AUC was found to be 0.56 in the data set with Hepatitis B virus [18], 1.43 in the data set with Hepatitis B virus [22] and 0.39 with Hepatitis B virus [23]. Moreover, in data set [19], the CC50 was determined as 100000 nM. Further, the outcome with Hepatitis B virus [20] and in the data set with Hepatitis B virus [21] was Active.
